Converted amounts (≈) assume the structure as drawn. The source made the active and inactive calls. No cut-off for these calls is given here.
Columns and labels:
[1] = In vitro antiviral activity against mice infected intracerebrally with Poliovirus type-2; assay type: functional
Mus musculus [2] = species: Mus musculus; test: MIC at the Maximal testable level in mice was evaluated; assay type: functional; conditions: read-out: MIC
Enterovirus = test: In vitro antiviral activity against Rhinovirus type-2; assay type: functional
Mus musculus [3] = test: In vitro antiviral activity against mice infected intracerebrally with Poliovirus type-2; IA=Inactive; assay type: functional, organism-based
Mus musculus [4] = test: In vivo antiviral activity at 8 mg/kg oral dose in mice infected with Poliovirus; 9/20; assay type: functional
Method in brief: (§1)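 Mice given oral drug or placebo starting 1 h before intracerebral infection with poliovirus type 2. Doses were 4, 8, 16 or 32 mg/kg, with 20 mice per group. Survival was scored as % survivors and number surviving out of total, with the test ending 20 days post-infection.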

Mus musculus [5] = test: In vivo antiviral activity at 4 mg/kg oral dose in mice infected with Poliovirus; 8/20; assay type: functional; method in brief: as §1
Mus musculus [6] = test: Prevention of Echo-9-Induced Paralysis in Suckling mice by intraperitoneal administration at dose 1 mg/kg; expressed as no. nonparalyzed/total 2/30; assay type: functional
Method in brief: (§2)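 Suckling mice infected subcutaneously with a lethal dose of ECHO-9 virus. Intraperitoneal dosing at 1.0, 3.3, 10 or 33 mg/kg, or placebo, began 1 h before infection and continued once daily for 8 days. Groups of 30 animals were scored for paralysis, and the test ended 14 days post-infection. Results are given as % nonparalyzed (± spread) and as the nonparalyzed/total count.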

Mus musculus [7] = test: In vivo antiviral activity at 16 mg/kg oral dose in mice infected with Poliovirus; assay type: functional; method in brief: as §1
Mus musculus [8] = test: Prevention of Echo-9-Induced Paralysis in Suckling mice by intraperitoneal administration at dose 33 mg/kg; Expressed as % nonparalyzed; assay type: functional; method in brief: as §2
Mus musculus [9] = test: Prevention of Echo-9-Induced Paralysis in Suckling mice by intraperitoneal administration at dose 10 mg/kg; expressed as no. nonparalyzed/total 19/30; assay type: functional; method in brief: as §2
Mus musculus [10] = test: Prevention of Echo-9-Induced Paralysis in Suckling mice by intraperitoneal administration at dose 1 mg/kg; Expressed as % nonparalyzed; assay type: functional; method in brief: as §2
Mus musculus [11] = test: In vivo antiviral activity of the compound in Placebo treated mice infected with Poliovirus; assay type: functional; method in brief: as §1
Mus musculus [12] = species: Mus musculus; test: Prevention of Echo-9-Induced Paralysis in Suckling mice with Placebo; expressed as no. nonparalyzed/total 0/30; assay type: functional; method in brief: as §2
Mus musculus [13] = test: In vivo antiviral activity at 4 mg/kg oral dose in mice infected with Poliovirus; assay type: functional; method in brief: as §1
Mus musculus [14] = test: Prevention of Echo-9-Induced Paralysis in Suckling mice by intraperitoneal administration at dose 3.3 mg/kg; expressed as no. nonparalyzed/total 6/30; assay type: functional; method in brief: as §2
Mus musculus [15] = species: Mus musculus; test: Prevention of Echo-9-Induced Paralysis in Suckling mice with Placebo; Expressed as % nonparalyzed; assay type: functional; method in brief: as §2
Mus musculus [16] = test: In vivo antiviral activity of the compound in Placebo treated mice infected with Poliovirus; 4/20; assay type: functional; method in brief: as §1
Mus musculus [17] = test: In vivo antiviral activity at 32 mg/kg oral dose in mice infected with Poliovirus; 15/20; assay type: functional; method in brief: as §1
Mus musculus [18] = test: Prevention of Echo-9-Induced Paralysis in Suckling mice by intraperitoneal administration at dose 3.3 mg/kg; Expressed as % nonparalyzed; assay type: functional; method in brief: as §2
Mus musculus [19] = test: In vivo antiviral activity at 8 mg/kg oral dose in mice infected with Poliovirus; assay type: functional; method in brief: as §1
Mus musculus [20] = test: In vivo antiviral activity at 32 mg/kg oral dose in mice infected with Poliovirus; assay type: functional; method in brief: as §1
Mus musculus [21] = test: Prevention of Echo-9-Induced Paralysis in Suckling mice by intraperitoneal administration at dose 33 mg/kg; expressed as no. nonparalyzed/total 29/30; assay type: functional; method in brief: as §2
Mus musculus [22] = test: In vivo antiviral activity at 16 mg/kg oral dose in mice infected with Poliovirus;13/20; assay type: functional; method in brief: as §1
Mus musculus [23] = test: Prevention of Echo-9-Induced Paralysis in Suckling mice by intraperitoneal administration at dose 10 mg/kg; Expressed as % nonparalyzed; assay type: functional; method in brief: as §2

Row | SMILES | MIC [1] | maximal testable concentration (Mus musculus [2]) | MIC (Enterovirus) | further results
1 | Cc1cc(CCCCCCCCOc2ccc(C3=NCCO3)cc2)on1 | 0.01 µg/mL (≈ 0.0281 µM) | 8 µg/mL | 0.16 µg/mL (≈ 0.449 µM) | –
2 | Cc1cc(CCCCCCOc2ccc(C3=NCCO3)cc2)on1 | 0.008 µg/mL (≈ 0.0244 µM) | 3.1 µg/mL | 0.12 µg/mL (≈ 0.365 µM) | –
3 | Cc1cc(CCCCOc2ccc(C3=NCCO3)cc2)on1 | 0.49 µg/mL (≈ 1.63 µM) | 6.2 µg/mL | 0.53 µg/mL (≈ 1.76 µM) | –
4 | COCC1CN=C(c2ccc(OCCCCCCCc3cc(C)no3)cc2)O1 (stereo not given) | – | 3.1 µg/mL | 0.2 µg/mL (≈ 0.517 µM) | MIC (Mus musculus [3]): inactive
5 | Cc1cc(CCCCCOc2ccc(C3=NCCO3)cc2)on1 | 0.003 µg/mL (≈ 0.00954 µM) | 3.1 µg/mL | 0.1 µg/mL (≈ 0.318 µM) | –
6 | COc1ccc(OCCCCCCCc2cc(C)no2)c(Cl)c1 | 0.05 µg/mL (≈ 0.148 µM) | – | 0.04 µg/mL (≈ 0.118 µM) | –
7 | Cc1cc(CCCCCCCOc2ccc(C3=NCC(CO)O3)cc2)on1 (stereo not given) | 2.6 µg/mL (≈ 6.98 µM) | 3.1 µg/mL | 1.6 µg/mL (≈ 4.3 µM) | –
8 | Cc1cc(CCCCCCCOc2ccc(C3=NC(C)CO3)cc2)on1 (stereo not given) | 0.12 µg/mL (≈ 0.337 µM) | 3.1 µg/mL | 0.04 µg/mL (≈ 0.112 µM) | –
9 | Cc1cc(CCCCCCCOc2ccc(C3=NC(CO)CO3)cc2)on1 (stereo not given) | – | 3.1 µg/mL | 0.9 µg/mL (≈ 2.42 µM) | MIC (Mus musculus [3]): inactive
10 | Cc1cc(CCCCCCCOc2ccc(C3=NC(C)(C)CO3)cc2)on1 | 1.1 µg/mL (≈ 2.97 µM) | 3.1 µg/mL | 0.06 µg/mL (≈ 0.162 µM) | –
11 | Cc1cc(CCCCCCCOc2ccc(C3=N[C@H](C)CO3)cc2)on1 | 0.16 µg/mL (≈ 0.449 µM) | 3.1 µg/mL | 0.02 µg/mL (≈ 0.0561 µM) | –
12 | CCOC(=O)c1ccc(OCCCCCCCc2cc(C)no2)cc1 | > 0.8 µg/mL | – | 0.025 µg/mL (≈ 0.0724 µM) | –
13 | Cc1cc(CCCCCCCOc2ccc(C3=NCCO3)cc2)on1 [DISOXARIL] | 0.004 µg/mL (≈ 0.0117 µM) | 6.2 µg/mL | 0.1 µg/mL (≈ 0.292 µM) | No. of survivors/total (Mus musculus [4]): 9; No. of survivors/total (Mus musculus [5]): 8; Activity (Mus musculus [6]): 2; Survivors (Mus musculus [7]): 65%; Activity (Mus musculus [8]): 96.7%; Activity (Mus musculus [9]): 19; Activity (Mus musculus [10]): 6.7%; Survivors (Mus musculus [11]): 20%; Activity (Mus musculus [12]): 0; Survivors (Mus musculus [13]): 40%; Activity (Mus musculus [14]): 6; Activity (Mus musculus [15]): 0%; No. of survivors/total (Mus musculus [16]): 4; No. of survivors/total (Mus musculus [17]): 15; Activity (Mus musculus [18]): 20%; Survivors (Mus musculus [19]): 45%; Survivors (Mus musculus [20]): 71%; Activity (Mus musculus [21]): 29; No. of survivors/total (Mus musculus [22]): 13; Activity (Mus musculus [23]): 63.7%
14 | Cc1cc(CCCCCCCOc2ccc(C3=NCC(C)O3)cc2)on1 (stereo not given) | 0.49 µg/mL (≈ 1.37 µM) | 6.2 µg/mL | 0.06 µg/mL (≈ 0.168 µM) | –

Reference: ChEMBL document CHEMBL1123069, “[[(4,5-Dihydro-2-oxazolyl)phenoxy]alkyl]isoxazoles. Inhibitors of picornavirus uncoating” (1985)
